Experimental data taken from article PMC4111403 (Journal of Medicinal Chemistry, 2014).
Blank lines part the entries; values can stand above or below the compound they belong to.

What was measured:
[1] = system: acetylated α-tubulin (AcTub) in QBI293 cells; experiment: QBI293 cell AcTub; format: cell-based; details: for activity in AcTub assay: 1 μM; for increase of cellular AcTub (words, Figure 2): compared with 1
Summary of the method: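 QBI293 cells are an HEK293 derivative. Tubulin acetylation, which occurs on polymerized tubulin, serves as the cellular read-out of MT stabilization. Test compounds were run at 0.1 or 1 μM. AcTub was expressed relative to vehicle-treated cells and to a 0.1 μM reference MT-stabilizer positive control. Significance was assessed by two-tailed t-test.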

Pgp transporter = details: cited from earlier work
[2] = system: acetylated α-tubulin (AcTub) in QBI293 cells; details: 50–500 nM concentrations ref 8; cited from earlier work
[3] = system: AcTub levels in brain homogenates; details: single ip injection 1–6 mg/kg, mice ref 4; cited from earlier work
β-tubulin = β-tubulin ref 28; cited from earlier work
[4] = 16 h brain and plasma PK study after ip dosing; format: in vivo, CD1 mice; details: for brain penetration / BBB permeability: mouse, ip dosing; for half-life: CD1, mouse, ip, 5 mg/kg
Summary of the method: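 2-month-old CD1 mice (20 g average). Plasma from EDTA-collected blood spun 4500g, 10 min, 4 °C; brain hemispheres sonicated in 10 mM ammonium acetate pH 5.7 (1:2 w/v). Acetonitrile-precipitated supernatants quantified by LC–MS/MS (positive ESI, MRM) against spiked-matrix standards 0.005–5 μM.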

human Pgp = human Pgp (Homo sapiens, UniProt P08183); experiment: Pgp-interaction assay; format: cell-based; details: NCI/ADR-RES cells
[5] = system: Pgp-expressing cancer cell lines; details: cited from earlier work
QBI293 cells = experiment: AcTub immunofluorescence of QBI293 cells; format: cell-based; details: 4 h incubation; 2 at 100 nM, colchicine at 1 μM
[6] = system: AcTub levels in brain homogenates; experiment: Brain pharmacodynamic effect: AcTub levels in brain homogenates; format: in vivo, WT mice; details: 1 mg/kg daily ip for 4 or 6 days, n = 3
[7] = Brain and plasma levels 2 h after oral administration; format: in vivo, mice; details: 2 h after oral administration of 10 mg/kg
Summary of the method: (§1)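 Dosing in 2-month-old CD1 mice (20 g average). Brain hemispheres homogenized by sonication in 10 mM ammonium acetate pH 5.7 (1:2 w/v); plasma from EDTA blood centrifuged 4500g, 10 min, 4 °C. Samples precipitated with acetonitrile, spun 15 000g, then analysed by UPLC–MS/MS with positive ESI and MRM. Quantified against brain- and plasma-matrix standard curves spanning 0.005–5 μM.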

[8] = Unbound fraction in brain homogenate by equilibrium dialysis; format: in vitro ADME; details: ratio of brain Fu values
tau transgenic (Tg) mice = details: tau Tg mice with brain stem and spinal cord tau pathology ref 5; cited from earlier work
[9] = Brain and plasma compound concentration 1 h after ip injection; format: in vivo, CD1 mice; details: 1 h after ip injection of 5 mg/kg, mouse
Summary of the method: as §1

human Pgp, sequence (P08183 whole entry): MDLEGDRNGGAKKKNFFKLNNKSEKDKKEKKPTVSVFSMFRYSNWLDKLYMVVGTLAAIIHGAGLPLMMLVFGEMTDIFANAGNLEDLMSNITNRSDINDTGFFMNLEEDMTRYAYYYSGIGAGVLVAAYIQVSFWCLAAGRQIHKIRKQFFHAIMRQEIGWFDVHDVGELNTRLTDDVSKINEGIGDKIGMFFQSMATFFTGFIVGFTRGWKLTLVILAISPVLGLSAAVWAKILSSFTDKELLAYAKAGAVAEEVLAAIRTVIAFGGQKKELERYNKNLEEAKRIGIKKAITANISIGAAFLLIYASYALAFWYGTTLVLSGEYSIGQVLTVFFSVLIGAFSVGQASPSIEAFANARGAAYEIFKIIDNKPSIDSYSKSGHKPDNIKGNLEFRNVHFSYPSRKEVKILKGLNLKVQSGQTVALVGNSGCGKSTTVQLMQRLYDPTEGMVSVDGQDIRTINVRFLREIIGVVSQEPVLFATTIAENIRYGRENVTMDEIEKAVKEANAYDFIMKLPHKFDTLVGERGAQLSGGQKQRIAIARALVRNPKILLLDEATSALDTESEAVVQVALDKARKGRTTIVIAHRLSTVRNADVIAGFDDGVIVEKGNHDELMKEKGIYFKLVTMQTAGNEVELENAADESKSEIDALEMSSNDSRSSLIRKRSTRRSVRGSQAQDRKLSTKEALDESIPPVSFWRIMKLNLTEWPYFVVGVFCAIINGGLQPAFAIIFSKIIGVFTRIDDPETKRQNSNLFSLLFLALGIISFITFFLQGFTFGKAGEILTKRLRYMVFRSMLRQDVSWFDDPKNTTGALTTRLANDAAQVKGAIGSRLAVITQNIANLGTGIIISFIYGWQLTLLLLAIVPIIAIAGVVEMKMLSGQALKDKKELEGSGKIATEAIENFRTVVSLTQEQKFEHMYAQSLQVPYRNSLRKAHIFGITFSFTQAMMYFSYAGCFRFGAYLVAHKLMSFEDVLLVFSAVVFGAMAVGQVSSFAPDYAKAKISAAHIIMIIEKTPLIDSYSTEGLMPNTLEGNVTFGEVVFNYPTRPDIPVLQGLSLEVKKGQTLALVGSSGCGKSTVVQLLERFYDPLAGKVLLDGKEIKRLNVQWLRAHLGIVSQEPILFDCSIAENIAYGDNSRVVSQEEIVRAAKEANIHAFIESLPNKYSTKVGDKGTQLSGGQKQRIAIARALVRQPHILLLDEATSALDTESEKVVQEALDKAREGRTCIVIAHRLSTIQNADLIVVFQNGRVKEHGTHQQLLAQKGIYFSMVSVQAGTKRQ

Compound: 5-(4-Chlorophenyl)-6-methyl-4-(2,4,6-trifluorophenyl)pyridazin-3(2H)-one [Compound 6, reference compound]
activity in AcTub assay [1]: essentially inactive
AcTub fold-change relative to vehicle control ([1]; compound at 1 μM): 1.5 ± 0.8^ns fold-change

Compound: C/C1=C/C[C@@H](/C(C)=C/c2csc(C)n2)OC(=O)C[C@H](O)C(C)(C)C(=O)[C@H](C)[C@@H](O)[C@@H](C)CCC1 [Compound 1, epothilone D]
Pgp transporter inhibition (Pgp transporter): inhibitor of the Pgp transporter
elevation of AcTub levels in cells [2]: significant elevation
elevation in AcTub levels in brain homogenates [3]: significant elevation

brain penetration / BBB permeability [4]: negligible brain penetration
Compound: CNCCCOc1cc(F)c(-c2c(Cl)nc3ncnn3c2N[C@@H](C)C(F)(F)F)c(F)c1 [Compound 2, (S)-5-Chloro-6-(2,6-difluoro-4-(3-(methylamino)propoxy)phenyl)-N-(1,1,1-trifluoropropan-2-yl)[1,2,4]triazolo[1,5-a]pyrimidin-7-amine]
increase of cellular AcTub (words, Figure 2) [1]: significant increase
competition for the taxane/epothilone binding site (β-tubulin): not to compete
effect on vinblastine binding (β-tubulin): did affect vinblastine binding
effect on Pgp function (calcein-AM transport) (human Pgp): did not interfere appreciably with Pgp function
activity against Pgp-expressing cancer cell lines [5]: active
AcTub staining by immunofluorescence (QBI293 cells): large increase in AcTub-positive structures

Compound: Cc1nnc(Cl)c(-c2c(F)cc(F)cc2F)c1-c1ccc(Cl)s1 [Compound 7, 3-Chloro-5-(5-chlorothiophen-2-yl)-6-methyl-4-(2,4,6-trifluorophenyl)pyridazine, reference compound]
activity in AcTub assay [1]: essentially inactive

Compound: C[C@H](Nc1c(-c2c(F)cc(OCCCN(C)C)cc2F)c(Cl)nc2ncnn12)C(F)(F)F [Compound 9, (S)-5-Chloro-6-(4-(3-(dimethylamino)propoxy)-2,6-difluorophenyl)-N-(1,1,1-trifluoropropan-2-yl)[1,2,4]triazolo[1,5-a]pyrimidin-7-amine]
PD response: AcTub level in brain [6]: significant PD response
increase of cellular AcTub (words, Figure 2) [1]: large increase
AcTub fold-change relative to vehicle control (numbers in parentheses) ([1]; compound at 0.1 μM): (2.0 ± 1.4) fold-change
half-life ([4]; brain): > 2 h
half-life ([4]; plasma): > 2 h
brain penetration / BBB permeability [4]: relatively limited
effect on Pgp function (calcein-AM transport) (human Pgp): did not interfere appreciably with Pgp function
brain and plasma levels after oral dosing [7]: micromolar levels
brain Fu value of 9 relative to 20 [8]: ~3 fold

brain penetration / BBB permeability [4]: can readily partition across the BBB
brain and plasma levels after oral dosing [7]: micromolar levels
Compound: C[C@H](Nc1nc(-c2cnccn2)nc(Cl)c1-c1c(F)cc(F)cc1F)C(F)(F)F [Compound 20, (S)-6-Chloro-2-(pyrazin-2-yl)-5-(2,4,6-trifluorophenyl)-N-(1,1,1-trifluoropropan-2-yl)pyrimidin-4-amine]
PD response: AcTub level in brain [6]: significant PD response
increase of cellular AcTub (words, Figure 2) [1]: large increase
effect on Pgp function (calcein-AM transport) (human Pgp): did not interfere appreciably with Pgp function

Compound: CC(C)Nc1c(-c2c(F)cc(F)cc2F)c(Cl)nc2nccnc12 [Compound 37, 6-Chloro-N-isopropyl-7-(2,4,6-trifluorophenyl)pyrido[2,3-b]pyrazin-8-amine]
activity in AcTub assay [1]: essentially inactive

Compound: COc1cc2c(c(OC)c1OC)-c1ccc(OC)c(=O)cc1[C@@H](NC(C)=O)CC2 [colchicine]
AcTub staining by immunofluorescence (QBI293 cells): significant loss of AcTub staining

Compound: CC(=O)O[C@H]1C(=O)[C@@]2(C)[C@H]([C@H](OC(=O)c3ccccc3)[C@]3(O)C[C@H](OC(=O)[C@H](O)[C@@H](NC(=O)c4ccccc4)c4ccccc4)C(C)=C1C3(C)C)[C@]1(OC(C)=O)CO[C@@H]1C[C@@H]2O [paclitaxel]
effect on neurodegenerative phenotype of tau Tg mice (tau transgenic (Tg) mice): improve the neurodegenerative phenotype

B/P (brain-to-plasma ratio) [9]: 0.12 ± 0.03
brain concentration [9]: 170 ± 10 nM
plasma concentration [9]: 1500 ± 500 nM
Compound: (S)-N-(3-(4-(5-Chloro-7-((1,1,1-trifluoropropan-2-yl)amino)[1,2,4]triazolo[1,5-a]pyrimidin-6-yl)-3,5-difluorophenoxy)propyl)pivalamide [Compound 16]
AcTub fold-change relative to vehicle control ([1]; compound at 1 μM): 2.4 ± 0.9 fold-change
AcTub fold-change relative to 0.1 μM 2 ([1]; compound at 1 μM, relative to positive control 0.1 μM 2): 0.7 ± 0.1 fold-change
